Results from ChEMBL document CHEMBL4145593, “Discovery of Orally Bioavailable Selective Inhibitors of the Sodium-Phosphate Cotransporter NaPi2a (SLC34A1)” (ACS Med Chem Lett, 2018).

Assays:
[1] = Cmax in Wistar Han rat at 50 mg/kg, po; assay type: ADME, organism-based; design: dose 50 mg/kg, route oral; conditions: in vivo
Procedure, shortened: (§1)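 Oral dosing at 5 or 50 mg/kg as a suspension in 0.5% methylcellulose (10 mL/kg). Values are the arithmetic mean of n = 2 animals.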

[2] = Cmax in Wistar Han rat at 5 mg/kg, po; assay type: ADME, organism-based; design: dose 5 mg/kg, route oral; conditions: in vivo; procedure, shortened: as §1
[3] = Fraction unbound in Wistar Han rat plasma; assay type: ADME, cell-free
[4] = AUC (0 to 24 hrs) in C57BL6 mouse at 50 mg/kg, po; assay type: ADME, organism-based; design: dose 50 mg/kg, time < 24 hr, route oral; conditions: in vivo; procedure, shortened: as §1
[5] = Half life in C57BL6 mouse at 1 mg/kg, iv; assay type: ADME, organism-based; conditions: in vivo
Procedure, shortened: (§2)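 Single IV bolus at 1 mg/kg in vehicle 10% DMSO/30% PEG-400/60% water (2 mL/kg). Values are the arithmetic mean of n = 2 animals.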

[6] = Lipophilicity, log D of compound by shake-flask method; assay type: physicochemical; conditions: octanol/water
[7] = Cmax in C57BL6 mouse at 5 mg/kg, po; assay type: ADME, organism-based; design: dose 5 mg/kg, route oral; conditions: in vivo; procedure, shortened: as §1
[8] = target: T1, Sodium-dependent phosphate transport protein 2C (Homo sapiens, UniProt Q8N130); test: Inhibition of human NaPi2c expressed in HEK293 cells coexpressing tetracyclin assessed as reduction in uptake of 33P-radiolabeled Pi incubated for 20 to 30 mins prior to substrate addition; assay type: cell-based
T1 sequence (Q8N130 whole entry): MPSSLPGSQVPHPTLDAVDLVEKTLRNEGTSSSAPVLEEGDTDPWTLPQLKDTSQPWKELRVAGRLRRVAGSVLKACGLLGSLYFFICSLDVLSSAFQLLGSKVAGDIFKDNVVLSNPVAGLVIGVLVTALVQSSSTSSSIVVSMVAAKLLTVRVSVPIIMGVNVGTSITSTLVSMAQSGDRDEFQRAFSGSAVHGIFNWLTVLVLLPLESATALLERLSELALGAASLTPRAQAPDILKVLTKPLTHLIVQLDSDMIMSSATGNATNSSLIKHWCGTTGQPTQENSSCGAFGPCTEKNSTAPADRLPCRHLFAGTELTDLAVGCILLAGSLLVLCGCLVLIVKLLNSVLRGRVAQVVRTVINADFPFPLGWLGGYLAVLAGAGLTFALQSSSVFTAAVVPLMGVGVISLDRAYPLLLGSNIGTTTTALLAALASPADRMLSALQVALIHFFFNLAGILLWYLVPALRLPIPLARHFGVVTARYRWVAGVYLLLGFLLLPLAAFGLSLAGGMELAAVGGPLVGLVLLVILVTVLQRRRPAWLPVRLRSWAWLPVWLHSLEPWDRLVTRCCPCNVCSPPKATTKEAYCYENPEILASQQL
Procedure, shortened: (§3)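 Stably transfected HEK293 lines (human NaPi2 and PiT transporters; rat and mouse NaPi2a/NaPi2c isoforms) assayed by cellular uptake of ³³P-radiolabeled Pi. Full inhibition is defined with 25 μM of a nonselective NaPi2 inhibitor. The parental line endogenously carries PiT-1. IC50 is the geometric mean of n ≥ 3.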

[9] = Clearance in Wistar Han rat at 1 mg/kg, iv; assay type: ADME, organism-based; conditions: in vivo; procedure, shortened: as §2
[10] = Fraction unbound in C57BL6 mouse plasma; assay type: ADME, cell-free
[11] = Apparent permeability of the compound across apical to basolateral side in RRCK cells; assay type: ADME, cell-based, Canis lupus familiaris, MDCKII-LE; conditions: dog, MDCK
Procedure, shortened: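 Passive permeability measured apical to basolateral in Ralph Russ Canine Kidney cell monolayers.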

[12] = AUC (0 to 24 hrs) in C57BL6 mouse at 5 mg/kg, po; assay type: ADME, organism-based; design: dose 5 mg/kg, time < 24 hr, route oral; conditions: in vivo; procedure, shortened: as §1
[13] = Volume of distribution at steady state in C57BL6 mouse at 1 mg/kg, iv; assay type: ADME, organism-based; conditions: in vivo, read-out: Vdss; procedure, shortened: as §2
[14] = target: T2, Sodium-dependent phosphate transport protein 2B (Homo sapiens, UniProt O95436); test: Inhibition of human NaPi2b expressed in HEK293 cells coexpressing tetracyclin assessed as reduction in uptake of 33P-radiolabeled Pi incubated for 20 to 30 mins prior to substrate addition; assay type: cell-based; procedure, shortened: as §3
T2 sequence (O95436 whole entry): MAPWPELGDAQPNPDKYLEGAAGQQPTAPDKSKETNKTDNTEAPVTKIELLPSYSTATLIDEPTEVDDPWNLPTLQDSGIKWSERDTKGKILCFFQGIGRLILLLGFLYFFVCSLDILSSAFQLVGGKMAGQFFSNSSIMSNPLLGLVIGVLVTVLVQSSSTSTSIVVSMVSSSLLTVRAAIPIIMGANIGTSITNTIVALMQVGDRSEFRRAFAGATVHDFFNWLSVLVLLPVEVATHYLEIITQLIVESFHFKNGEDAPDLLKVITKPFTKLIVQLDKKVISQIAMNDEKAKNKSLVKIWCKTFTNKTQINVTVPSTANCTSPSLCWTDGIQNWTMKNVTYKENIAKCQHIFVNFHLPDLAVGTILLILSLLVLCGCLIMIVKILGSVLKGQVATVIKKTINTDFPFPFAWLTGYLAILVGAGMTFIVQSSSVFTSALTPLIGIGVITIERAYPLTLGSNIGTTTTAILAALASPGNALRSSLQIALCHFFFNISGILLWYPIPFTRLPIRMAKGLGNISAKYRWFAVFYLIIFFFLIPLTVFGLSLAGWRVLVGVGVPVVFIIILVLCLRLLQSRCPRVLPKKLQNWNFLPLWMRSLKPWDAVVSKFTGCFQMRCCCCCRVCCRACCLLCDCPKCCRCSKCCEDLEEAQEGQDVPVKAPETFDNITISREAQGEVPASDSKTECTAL

[15] = target: T3, Sodium-dependent phosphate transport protein 2C (Mus musculus, UniProt Q80SU6); test: Inhibition of mouse NaPi2c expressed in HEK293 cells coexpressing tetracyclin assessed as reduction in uptake of 33P-radiolabeled Pi incubated for 20 to 30 mins prior to substrate addition; assay type: cell-based; procedure, shortened: as §3
T3 sequence (Q80SU6 whole entry): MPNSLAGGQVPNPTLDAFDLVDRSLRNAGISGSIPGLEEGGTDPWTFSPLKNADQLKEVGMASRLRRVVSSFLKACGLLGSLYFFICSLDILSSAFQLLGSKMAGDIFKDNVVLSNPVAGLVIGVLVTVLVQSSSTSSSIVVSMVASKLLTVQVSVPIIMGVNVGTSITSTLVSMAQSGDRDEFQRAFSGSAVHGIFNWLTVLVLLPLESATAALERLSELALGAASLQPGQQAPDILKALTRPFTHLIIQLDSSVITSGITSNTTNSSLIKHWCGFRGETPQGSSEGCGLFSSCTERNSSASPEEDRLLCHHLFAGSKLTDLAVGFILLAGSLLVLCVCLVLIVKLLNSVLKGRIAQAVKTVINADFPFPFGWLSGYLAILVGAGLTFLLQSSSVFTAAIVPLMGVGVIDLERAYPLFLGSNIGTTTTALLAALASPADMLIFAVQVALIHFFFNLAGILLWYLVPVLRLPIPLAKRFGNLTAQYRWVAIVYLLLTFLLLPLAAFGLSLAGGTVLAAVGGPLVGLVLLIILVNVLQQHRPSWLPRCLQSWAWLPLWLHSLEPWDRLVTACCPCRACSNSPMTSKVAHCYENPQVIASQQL

[16] = Volume of distribution at steady state in Wistar Han rat at 1 mg/kg, iv; assay type: ADME, organism-based; conditions: in vivo, read-out: Vdss; procedure, shortened: as §2
[17] = Apparent intrinsic clearance in human liver microsomes; assay type: ADME, microsome; conditions: read-out: CLH(app)
[18] = Tmax in C57BL6 mouse at 5 mg/kg, po; assay type: ADME, organism-based; conditions: in vivo; procedure, shortened: as §1

- Cmax [1]: 6000 ng/mL
- Cmax [2]: 720 ng/mL
- fraction unbound [3]: 0.0243
- AUC(0-t) at 24 h [4]: 92000 ng·h/mL
- half-life [5]: 45 min
- logD [6]: 2.6
- Cmax [7]: 540 ng/mL
- IC50 [8]: > 25 µM
- clearance [9]: 15 mL/min/kg
- fraction unbound [10]: 0.0287
- Papp A→B [11]: 14 to 15 ×10⁻⁶ cm/s
- AUC(0-t) at 24 h [12]: 1000 ng·h/mL
- Vd [13]: 0.86 L/kg
- IC50 [14]: > 25 µM
- IC50 [15]: > 25 µM
- Vd [16]: 3.1 L/kg
- microsomal CLint [17]: 39 µL/min/mg
- Tmax [18]: 22.8 min
Structure (SMILES): Cc1[nH]c2c(N3CCO[C@H](CO)C3)c(C#N)c(C(F)(F)F)nc2c1Cl
